Measured values reported in article PMC4417838 (International Journal for Parasitology: Drugs and Drug …, 2015).
Converted amounts (≈) assume the structure as drawn. “Also recorded” adds a separate entry of the source. Where two headings read alike, the source gives them in different places.

Tests used:
[1] = tested on: P. falciparum strain NF54; assay: Malstat assay, growth inhibition of P. falciparum NF54; format: cell-based, Plasmodium falciparum; conditions: for Selectivity index SI (NF54): CC50 (MCF7)/IC50 (NF54); for IC50: Plasmodium falciparum; for gain in activity over the parent compound tryptanthrin: mono-derivatization at position 8, strain not stated; for times more potent than tryptanthrin: CQ-sensitive strain
P. falciparum strain Dd2 = assay: Malstat assay, growth inhibition of P. falciparum Dd2; format: cell-based, Plasmodium falciparum; conditions: for Selectivity index SI (Dd2): CC50 (MCF7)/IC50 (Dd2); for IC50: Plasmodium falciparum, DD2, read-out: Mean IC50 ± SD Dd2
MTT cytotoxicity assay = format: cell-based; conditions: human, MCF-7 cells
Solubility in DMSO = format: physicochemical; conditions: organic solvent or mixture
Stability observation = format: physicochemical
[2] = tested on: P. falciparum NF54 gametocytes; assay: Gametocyte toxicity test; format: cell-based, Plasmodium falciparum; conditions: nanomolar concentrations, positive control
In short: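 NF54 was seeded at 1–2% parasitemia and 5% hematocrit in RPMI/HEPES/hypoxanthine/bicarbonate with 10% human serum, under 5% O2/5% CO2/90% N2 at 37 °C, with medium changed daily. Stage II gametocytes were plated in triplicate with compound for 48 h, then kept in compound-free medium to day 7. Stage IV–V gametocytes per 1000 erythrocytes were counted on Giemsa smears and normalised to the DMSO control; means were compared by one-way ANOVA with Tukey's test.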

[3] = tested on: P. falciparum NF54 mature gametocytes; assay: Exflagellation assay; format: cell-based, Plasmodium falciparum; conditions: compound at IC90 concentration, 15 min and 24 h incubation
In short: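 Mature NF54 gametocyte cultures (from day 13) were split into two flasks, one with test compound and one with DMSO only. Aliquots taken after 15 min at 37 °C and after 24 h were activated with xanthurenic acid for 15 min, pelleted, and resuspended in medium containing 100 µM xanthurenic acid. Exflagellation centres were counted in 30 fields relative to the DMSO control. The experiment was run twice, on separately seeded cultures.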

[4] = NF54, read-out: Mean IC50 ± SD NF54
[5] = DD2|NF54, read-out: IC50 (considered not effective)

SMILES | Selectivity index SI (NF54) [1] | IC50 [1, 4] [nM] | Selectivity index SI (Dd2) (P. falciparum strain Dd2) | IC50 (P. falciparum strain Dd2) [nM] | CC50 (MTT cytotoxicity assay) [nM] | also measured
Cc1ccc2c(c1)C(=O)c1nc3ccccc3c(=O)n1-2 [Compound T1, 8-Methyl-indolo [2,1-b] quinazoline-6,12-dione] | >1000 | 85 ± 37 | >400 | 216 ± 116 | > 100000 | gain in activity over the parent compound tryptanthrin [1]: approximately three times
O=C1c2cc([N+](=O)[O-])ccc2-n2c1nc1cc(Cl)ccc1c2=O [NT1, 3-Chloro-8-nitro-indolo [2,1-b] quinazoline-6,12-dione] | 155.9 | 33 ± 4 | 168.7 | 31 ± 5 | 5150 ± 110 | times more potent than tryptanthrin [1]: at least 5; IC50 ([1]; NF54): 30 nM; times more active than tryptanthrin (P. falciparum strain Dd2; CQ-resistant strain): 3.3; solubility (Solubility in DMSO): 10 mM (≈ 3280 µg/mL)
COC(=O)c1ccc2c(=O)n3c(nc2c1)C(=O)c1cc(Br)ccc1-3 [BT5, 8-Bromo-6,12-dioxo-6,12-dihydro-indolo[2,1-b] quinazoline-3-carboxylic acid methylester] | 70.9 | 162 ± 93 | 40 | 287 ± 24 | 11500 ± 5420 | 
O=C(O)c1ccc2c(=O)n3c(nc2c1)C(=O)c1cc(Br)ccc1-3 [BT4, 8-Bromo-6,12-dioxo-6,12-dihydro-indolo[2,1-b] quinazoline-3-carboxylic acid] |  | > 50000 |  | > 50000 | 71000 ± 39700 | IC50 [1, 5]: > 50000 nM
O=C1c2cc(F)ccc2-n2c1nc1ccccc1c2=O [Compound T6, 8-Fluoro-indolo [2,1-b] quinazoline-6,12-dione] | 306.5 | 57 ± 10 | 175.6 | 100 ± 15 | 17500 ± 650 | times more potent than tryptanthrin [1]: at least 5; gain in activity over the parent compound tryptanthrin [1]: approximately three times
O=C1c2ccccc2-n2c1nc1ccccc1c2=O [TRYP, indolo-[2,1-b]-quinazoline-6, 12-Dione, reference compound] |  | 288 ± 87 |  | 114 ± 17 | 45900 ± 700 | 
O=C1c2cc([N+](=O)[O-])ccc2-n2c1nc1ccccc1c2=O [Compound T4, 8-Nitro-indolo [2,1-b] quinazoline-6,12-dione] | 45.1 | 106 ± 38 | 29 | 165 ± 55 | 4780 ± 490 | gain in activity over the parent compound tryptanthrin [1]: approximately three times
CCN(CC)CCCC(C)Nc1ccnc2cc(Cl)ccc12 (stereo not drawn) [CQ, Chloroquine, reference compound] |  | 21 ± 2 |  | 294 ± 30 | > 100000 | times more potent against CQ-sensitive strain compared with the resistant strain ([1]; CQ-sensitive versus CQ-resistant strain): 13; IC50 ([1]; NF54): 20 nM
O=C1c2cc(Br)ccc2-n2c1nc1ccccc1c2=O [Compound T2, 8-Bromo-indolo [2,1-b] quinazoline-6,12-dione] | 129.3 | 81 ± 8 | 110.2 | 95 ± 58 | 10500 ± 1520 | gain in activity over the parent compound tryptanthrin [1]: approximately three times
O=C1c2cc([N+](=O)[O-])ccc2-n2c1nc1cc(Br)ccc1c2=O [NT6, 3-Bromo-8-nitro-indolo [2,1-b] quinazoline-6,12-dione] | 243.3 | 72 ± 23 | 174 | 101 ± 68 | 17500 ± 770 | 
O=C1c2ccccc2-n2c1nc1ccc([N+](=O)[O-])cc1c2=O [2-Nitrotryptanthrin] |  |  |  |  |  | stability (Stability observation): highly unstable
CC[C@H](C)[C@H](NC(=O)[C@H]([C@@H](C)CC)N(C)C(C)=O)C(=O)N[C@H](C(=O)N[C@@H](CC(C)C)C(=O)[C@@]1(C)CO1)[C@@H](C)O [epoxomicin] |  |  |  |  |  | effect on gametocytes in culture [2]: fully eliminate the gametocytes
COc1cc2nc3n(c(=O)c2cc1OC)-c1ccc([N+](=O)[O-])cc1C3=O [NT3, 2,3-Dimethoxy-8-nitro-indolo [2,1-b] quinazoline-6,12-dione] | 53.6 | 283 ± 93 | 113.2 | 134 ± 47 | 15200 ± 4410 | 
COC(=O)c1ccc2c(=O)n3c(nc2c1)C(=O)c1cc([N+](=O)[O-])ccc1-3 [NT5, 8-Nitro-6,12-dioxo-6,12-dihydro-indolo[2,1-b] quinazoline-3-carboxylic acid methyl ester] | 71.7 | 167 ± 67 | 72.1 | 166 ± 36 | 12000 ± 500 | 
COc1cc2nc3n(c(=O)c2cc1OC)-c1ccc(Br)cc1C3=O [BT3, 8-Bromo-2,3-dimethoxy-indolo[2,1-b]quinazoline-6,12-dione] | >1000 | 88 ± 41 | >100 | 761 ± 194 | > 100000 | 
O=C1c2cc(Cl)ccc2-n2c1nc1ccccc1c2=O [Compound T7, 8-Chloro-indolo [2,1-b] quinazoline-6,12-dione] | 286.1 | 95 ± 33 | 158.5 | 172 ± 18 | 27200 ± 6680 | gain in activity over the parent compound tryptanthrin [1]: approximately three times
O=C1c2ccccc2-n2c1nc1cc(Cl)ccc1c2=O [Compound T8, 3-Chloro-indolo [2,1-b] quinazoline-6,12-dione] | 186 | 92 ± 3 | 103.5 | 165 ± 81 | 17100 ± 4260 | reduction of exflagellation of microgametes [3]: neither tryptanthrin nor T8 were able to significantly inhibit the exflagellation; also recorded: no influence on exflagellation
O=C1c2cc(Br)ccc2-n2c1nc1ccc(Cl)cc1c2=O [BT2, 8-Bromo-2-chloro-indolo [2,1-b] quinazoline-6,12-dione] | >2000 | 36 ± 24 | >800 | 123 ± 62 | > 100000 | times more potent than tryptanthrin [1]: at least 5
O=C(O)c1ccc2c(=O)n3c(nc2c1)C(=O)c1cc([N+](=O)[O-])ccc1-3 [NT4, 8-Nitro-6,12-dioxo-6,12-dihydro-indolo[2,1-b]quinazoline-3-carboxylic acid] |  | > 50000 |  | > 50000 | > 100000 | IC50 [1, 5]: > 50000 nM
O=C1c2cc(Br)ccc2-n2c1nc1cc(Cl)ccc1c2=O [BT1, 8-Bromo-3-chloro-indolo [2,1-b] quinazoline-6,12-dione] | 66 | 36 ± 17 | 10 | 238 ± 80 | 2380 ± 1 | times more potent than tryptanthrin [1]: at least 5
Cc1cccc2c1C(=O)c1nc3ccccc3c(=O)n1-2 [Compound T3, 7-Methyl-indolo [2,1-b] quinazoline-6,12-dione] | 39.2 | 450 ± 98 | 29.3 | 602 ± 115 | 17600 ± 300 | 
O=C1c2cc([N+](=O)[O-])ccc2-n2c1nc1ccc(Cl)cc1c2=O [NT2, 2-Chloro-8-nitro-indolo [2,1-b] quinazoline-6,12-dione] | 96.7 | 129 ± 22 | 136.5 | 91 | 12500 ± 230 | 
